Several values for one entry are separate records, joined by “and”; a condition that tells them apart may be missing. Equal entries are not always repeated.
Assays:
[1] = molecular target: T1, Sterol O-acyltransferase 1 (Rattus norvegicus) (UniProt O70536); assay: In vitro inhibitory activity against acyl coenzyme A:cholesterol acyltransferase (ACAT); design: concentration or dose not given beside the values; details: concentration not given here
T1 sequence (whole entry): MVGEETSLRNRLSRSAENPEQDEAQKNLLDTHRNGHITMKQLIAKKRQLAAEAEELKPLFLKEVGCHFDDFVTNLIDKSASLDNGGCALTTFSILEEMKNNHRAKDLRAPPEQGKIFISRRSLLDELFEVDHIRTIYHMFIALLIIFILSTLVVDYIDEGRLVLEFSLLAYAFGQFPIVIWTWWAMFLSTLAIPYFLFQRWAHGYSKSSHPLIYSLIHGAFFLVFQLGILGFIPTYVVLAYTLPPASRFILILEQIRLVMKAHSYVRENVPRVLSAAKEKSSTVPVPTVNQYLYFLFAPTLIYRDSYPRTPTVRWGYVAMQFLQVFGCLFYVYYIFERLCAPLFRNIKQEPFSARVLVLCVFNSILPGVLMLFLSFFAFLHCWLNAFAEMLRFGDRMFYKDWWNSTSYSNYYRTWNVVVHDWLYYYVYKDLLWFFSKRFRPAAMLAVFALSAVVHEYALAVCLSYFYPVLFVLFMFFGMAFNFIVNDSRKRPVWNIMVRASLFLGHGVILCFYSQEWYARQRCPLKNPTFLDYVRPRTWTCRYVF
Outline: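 ACAT enzyme from rat adrenal homogenate in 0.2 M KH2PO4 buffer pH 7.4, 1000g 15 min 5 °C supernatant (microsomal fraction). Supernatant + BSA (50 mg/mL) + compound at final 5.2 μg/mL + buffer preincubated 10 min 37 °C; [14C]oleoyl-CoA (0.4 μCi) added, 30 min 37 °C. Lipids extracted, TLC; cholesteryl ester zone counted. Mean % inhibition vs no-compound control; Student's t test.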

[2] = tested on: Rattus norvegicus; assay: In vivo triglyceride lowering activity dosed at 0.10 % of the diet; assay type: functional
Outline: (§1)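 Male CFE or CD-1 Sprague-Dawley rats, 140-150 g; 8 per control group, 4 per test group. Compound mixed into ground chow (w/w) via MeOH-CHCl3 (1:3) solution, solvent evaporated; controls got solvent-treated chow. Fed ad libitum 5 days, food intake monitored, killed fed and bled. Serum sterols and triglycerides by adapted autoanalyzer methods; mean percent of control, Student's t test.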

[3] = tested on: Rattus norvegicus; assay: In vivo Triglyceride lowering activity at dose as 0.01 % of the diet; assay type: functional; outline: as §1
[4] = tested on: Rattus norvegicus; assay: In vivo Sterol lowering activity at dose as 0.01 % of the diet.; assay type: functional; outline: as §1
[5] = tested on: Rattus norvegicus; assay: In vivo Sterol lowering activity at dose as 0.10 % of the diet.; assay type: functional; outline: as §1
[6] = tested on: Rattus norvegicus; assay: In vivo Sterol lowering activity at dose as 0.03 % of the diet.; assay type: functional; outline: as §1
[7] = tested on: Rattus norvegicus; assay: In vivo triglyceride lowering activity, dosed at 0.03 % of the diet; assay type: functional; outline: as §1
[8] = tested on: Rattus norvegicus; assay: In vivo sterol lowering activity dosed at 0.10 % of the diet; assay type: functional; outline: as §1
[9] = tested on: Rattus norvegicus; assay: In vivo triglyceride lowering activity, dosed at 0.01 % of the diet.; assay type: functional; outline: as §1
[10] = tested on: Rattus norvegicus; assay: In vivo Sterol lowering activity at dose as 0.05 % of the diet; assay type: functional; outline: as §1
[11] = tested on: Rattus norvegicus; assay: In vivo triglyceride lowering activity dosed at 0.05 % of the diet; assay type: functional; outline: as §1

Row | SMILES | inhibition [1] | serum triglycerides, percent of control [2] | serum sterol, percent of control [4] | serum sterol level, percent of control [6] | serum triglycerides, percent of control [7] | serum sterol, percent of control [8] | further results
1 | CCCCCCCCCCCCNc1ccc(C(=O)O)cc1 | < 21% and 17% |  |  |  |  |  | 
2 | CCOC(=O)c1ccc(NCCCCCCc2ccco2)cc1 | 37% | 60% | 95% | 103% | 64% |  | Diet [3]: 68%; serum sterol, percent of control [5]: 90%
3 | CCCCCCCCCCCCCCCCCCCNc1ccc(C(=O)O)cc1 | < 36% |  |  |  |  |  | 
4 | CCCCCCNc1ccc(C(=O)O)cc1 |  |  |  |  |  |  | serum sterol, percent of control [5]: 94%
5 | O=C(O)c1ccc(NCCCc2ccc(Cl)cc2)cc1 [listing 1 of 2 here] | 18% and 19% |  |  |  |  |  | 
6 | O=C(O)c1ccc(NCCCc2cccc(Br)c2)cc1 | 18% | 60% | 92% | 91% | 67% | 80% | Diet [3]: 63%
7 | O=[N+]([O-])c1ccc(CCCNc2ccccc2)cc1 | 46% | 49% | 90% | 88% | 61% |  | Diet [9]: 90%; serum sterol, percent of control [5]: 87%
8 | O=C(O)c1ccc(C(=O)O)c(NCCCc2ccc(Cl)cc2)c1 | 0% | 51% | 102% | 100% | 57% |  | Diet [9]: 72%; serum sterol, percent of control [5]: 103%
9 | CCOC(=O)c1ccc(NC/C=C/c2ccc(Cl)cc2)cc1 | 23% | 46% | 93% | 100% | 45% |  | Diet [3]: 64%; serum sterol, percent of control [5]: 78%
10 | O=C(O)c1ccc(NCCCCCCCc2ccccc2)cc1 | 14% | <71% |  |  |  | 91% | Diet [10]: 96%; Diet [11]: <61%
11 | CCOC(=O)c1ccc(NCCCCCCCCCC/C=C\c2cccs2)cc1 | < 47% | 72% |  |  |  | <82% | 
12 | CCCCCCCCCCCCCCCCCCNc1ccc(C(=O)O)cc1 | < 60% |  |  |  |  |  | 
13 | C=C(CCCCCCCCCC)CCCCCNc1ccc(C(=O)OCC)cc1 | 9% | <56% |  |  |  | <88% | 
14 | CCCCCCCCCCCCCCCCCNc1ccc(C(=O)OCC)cc1 |  |  |  |  |  | 111% | 
15 | C=CCCCCCCCC/C=C/CCCNc1ccc(C(=O)O)cc1 | < 44% |  |  |  |  |  | 
16 | O=C(O)c1ccc(NCc2ccc(Cl)cc2)cc1 | 15% and 13% |  |  |  |  |  | 
17 | COc1ccc(CCC(=O)Nc2ccc(C(=O)O)cc2)cc1 | 0% |  |  |  |  |  | 
18 | O=C(O)c1ccc(NC/C=C/c2ccc(Cl)cc2)cc1 | 26% | 54% | 83% | 92% | 48% |  | Diet [9]: 95%; serum sterol, percent of control [5]: 90%
19 | CCCCCCCCc1ccc(CCCNc2ccc(C(=O)OCC)cc2)s1 | < 57% | <46% |  |  |  | <83% | 
20 | O=C(O)c1ccc(NCCCc2ccc(Cl)cc2)cc1 [listing 2 of 2 here] |  | 50% | 94% | 94% | 54% | 72% | Diet [9]: 70%
21 | CCN(CCCc1ccc(Cl)cc1)c1ccc(C(=O)O)cc1 | 52% | 68% |  |  |  |  | serum sterol, percent of control [5]: 83%
22 | CCCCCCCCCCCCCNc1ccc(C(=O)O)cc1 | < 29% |  |  |  |  |  | 
23 | CCOC(=O)c1ccc(NCCCc2ccc(C)cc2)cc1 | 31% | 68% | 127% | 103% | 54% | 122% | Diet [3]: 72%

Row | SMILES | inhibition [1] | serum triglycerides, percent of control [2] | serum sterol, percent of control [4] | serum sterol level, percent of control [6] | serum triglycerides, percent of control [7] | serum sterol, percent of control [8] | further results
24 | CC(C(=O)O)c1ccc(NCCCc2ccc(Cl)cc2)cc1 (stereo not given) | 14% | 33% | 94% | 96% | 63% | 62% | Diet [3]: 63%
25 | CN(CCCc1ccc(Cl)cc1)c1ccc(C(=O)O)cc1 | 24% | 74% |  |  |  |  | serum sterol, percent of control [5]: 107%
26 | CCOC(=O)c1ccc(NCCCc2ccc(OC)cc2)cc1 | 54% | 60% | 97% | 90% | 59% | 86% | Diet [9]: 82%
27 | CCOC(=O)c1ccc(N(C)CCCc2ccc(Cl)cc2)cc1 | 53% | 49% |  |  |  |  | serum sterol, percent of control [5]: 99%
28 | COc1ccc(/C=C/C(=O)Nc2ccc(C(=O)O)cc2)cc1 | 20% |  |  |  |  |  | 
29 | CCOC(=O)c1ccc(NCc2ccc(Cl)cc2)cc1 | 33% | 50% | 94% | 86% | 53% | 84% | Diet [9]: 78%
30 | CCCCCCCCCC/C=C/CCCNc1ccc(C(=O)O)cc1 | < 46% |  |  |  |  |  | 
31 | CCOC(=O)c1ccc(NCCCc2cccc(Cl)c2)cc1 | 79% | 56% | 93% | 88% | 65% | 80% | Diet [3]: 65%
32 | CCCCCCCCCCCCCNc1ccc(C(=O)OCC)cc1 | < 22% | <70% |  |  |  | 91% | 
33 | CCOC(=O)c1ccc(NCCCCCCCCCCCCc2cccs2)cc1 | < 40% | <46% |  |  |  | 103% | 
34 | CCOC(=O)c1ccc(NCCCc2cccc(F)c2)cc1 | 50% | 37% | 91% | 88% | 55% | 77% | Diet [3]: 78%
35 | CCOC(=O)c1ccc(NCCCc2c(Cl)cccc2Cl)cc1 | 62% | 64% |  |  |  |  | serum sterol, percent of control [5]: 92%
36 | CCOC(=O)c1ccc(NCCCCCCCCCC/C=C/c2cccs2)cc1 | < 62% |  |  |  |  |  | 
37 | CCCCCCCCCCCCCCCCNc1ccc(C(=O)O)cc1 | < 53% |  |  |  |  |  | 
38 | CCCCCCCCCCCc1nc(CNc2ccc(C(=O)OCC)cc2)c[nH]1 | < 59% | 83% |  |  |  | 100% | 
39 | O=C([O-])c1ccc(NCCCc2ccc(Cl)cc2)cc1.[Na+] |  | 52% | 94% | 92% | 60% | 84% | Diet [9]: 72%
40 | CCOC(=O)c1ccc(NCCCCCCc2cccs2)cc1 | 63% |  |  |  |  |  | 
41 | CCOC(=O)c1ccc(N(CC)CCCc2ccc(Cl)cc2)cc1 | 48% | 67% |  |  |  |  | serum sterol, percent of control [5]: 86%
42 | CCOC(=O)c1ccc(NC(=O)/C=C/c2ccc(OC)cc2)cc1 | 52% |  |  |  |  |  | 
43 | CCCCCCCCCCCCCCCCNc1ccc(C(=O)OC)cc1 | 0% | 85% |  |  |  | 97% | 
44 | CCOC(=O)c1ccc(NCCCc2ccc(Cl)cc2)cc1 | 42% | 52% | 90% | 89% |  | 76% | 
45 | O=C(O)c1ccc(NCCCc2ccc(Cl)c(Cl)c2)cc1 | 19% | 63% | 96% | 89% | 70% | 73% | Diet [9]: 79%
